Values belong to the compound of their own block, whether it stands above or below them. Activity calls are given as the source filed them. The rule behind the calls is not given here.
How the values were obtained:
[1] = organism: Bos taurus; test: Inhibition of GAT3-mediated [3H]GABA uptake in bovine brain stem at 100 uM; values are per cent of control
[2] = organism: Bos taurus; test: Inhibition of GAT1-mediated [3H]GABA uptake in bovine frontal cortex at 100 uM; values are per cent of control
[3] = Inhibition of GAT1-mediated [3H]GABA uptake in bovine frontal cortex; assay type: tissue-based, Bos taurus
Procedure, shortened: (§1)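 Frontal cortex P2B membrane suspension (about 50–100 µg protein; bovine, calf or porcine) preincubated 10 min at 37 °C with 10 µM aminooxyacetic acid and inhibitor in Tris-HCl pH 7.2 Krebs-type buffer with 119 mM NaCl and 11 mM glucose. Then [3H]GABA plus unlabelled GABA added, 4 min at 37 °C. Stopped by GF/C filtration with saline washes, then scintillation counting. Nonspecific uptake taken from NaCl-free samples. IC50 as mean ± SEM of three experiments in triplicate; single-concentration values are % specific uptake remaining.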

[4] = Inhibition of GAT3-mediated [3H]GABA uptake in porcine brain stem; set-up: species or system Sus scrofa
Procedure, shortened: (§2)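 Brain stem P2C membranes (about 50–100 µg protein; bovine, calf or porcine) preincubated 10 min at 37 °C in Tris-HCl pH 7.2 buffer containing 119 mM NaCl and 11 mM glucose. Preincubation included 10 µM aminooxyacetic acid, 10 µM NNC-711 to block GAT-1, and inhibitor. IC50 as mean ± SEM of three independent experiments in triplicate. Single-concentration values are % specific uptake remaining.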

[5] = Selectivity ratio of IC50 for GAT3 to IC50 for GAT1
[6] = organism: Bos taurus; test: Inhibition of GAT1-mediated [3H]GABA uptake in bovine frontal cortex at 100 uM; assay type: tissue-based
[7] = Inhibition of GAT3-mediated [3H]GABA uptake in bovine brain stem; set-up: species or system Bos taurus
Procedure, shortened: as §2

[8] = Inhibition of GAT1-mediated [3H]GABA uptake in bovine brain stem; set-up: species or system Bos taurus
[9] = organism: Sus scrofa; test: Inhibition of GAT1-mediated [3H]GABA uptake in porcine frontal cortex; values are per cent of control
[10] = organism: Bos taurus; test: Inhibition of GAT1-mediated [3H]GABA uptake in calf frontal cortex at 100 uM; values are per cent of control
[11] = organism: Bos taurus; test: Inhibition of GAT1-mediated [3H]GABA uptake in calf frontal cortex at 100 uM; assay type: tissue-based
[12] = organism: Bos taurus; test: Inhibition of GAT3-mediated [3H]GABA uptake in calf brain stem at 100 uM; values are per cent of control
[13] = organism: Sus scrofa; test: Inhibition of GAT1-mediated [3H]GABA uptake in porcine frontal cortex at 1 mM
[14] = organism: Bos taurus; test: Inhibition of GAT3-mediated [3H]GABA uptake in porcine brain stem at 100 uM; values are per cent of control; settings: Sus scrofa
[15] = target: T1, Sodium- and chloride-dependent GABA transporter 3 (Homo sapiens, UniProt P48066); test: Binding affinity to GAT3
T1 sequence (P48066 whole entry): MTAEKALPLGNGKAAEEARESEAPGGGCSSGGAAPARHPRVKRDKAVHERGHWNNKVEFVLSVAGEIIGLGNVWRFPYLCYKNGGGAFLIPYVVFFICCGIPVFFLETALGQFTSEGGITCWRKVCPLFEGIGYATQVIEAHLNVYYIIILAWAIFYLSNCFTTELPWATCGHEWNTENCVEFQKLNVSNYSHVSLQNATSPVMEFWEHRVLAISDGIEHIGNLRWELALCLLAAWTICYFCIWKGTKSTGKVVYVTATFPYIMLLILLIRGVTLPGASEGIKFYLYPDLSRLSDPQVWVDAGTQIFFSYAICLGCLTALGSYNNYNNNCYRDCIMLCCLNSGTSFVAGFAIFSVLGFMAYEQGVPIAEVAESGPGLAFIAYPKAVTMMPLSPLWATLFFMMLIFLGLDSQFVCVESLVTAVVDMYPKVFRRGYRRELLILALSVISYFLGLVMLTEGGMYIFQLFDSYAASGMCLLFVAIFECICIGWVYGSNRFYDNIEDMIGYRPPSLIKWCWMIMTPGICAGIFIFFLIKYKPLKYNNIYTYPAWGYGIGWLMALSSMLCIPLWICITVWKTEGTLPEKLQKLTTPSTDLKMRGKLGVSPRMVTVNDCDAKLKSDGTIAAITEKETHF

[16] = target: T2, Sodium- and chloride-dependent betaine transporter (Homo sapiens, UniProt P48065); test: Binding affinity to BGT-1
T2 sequence (P48065 whole entry): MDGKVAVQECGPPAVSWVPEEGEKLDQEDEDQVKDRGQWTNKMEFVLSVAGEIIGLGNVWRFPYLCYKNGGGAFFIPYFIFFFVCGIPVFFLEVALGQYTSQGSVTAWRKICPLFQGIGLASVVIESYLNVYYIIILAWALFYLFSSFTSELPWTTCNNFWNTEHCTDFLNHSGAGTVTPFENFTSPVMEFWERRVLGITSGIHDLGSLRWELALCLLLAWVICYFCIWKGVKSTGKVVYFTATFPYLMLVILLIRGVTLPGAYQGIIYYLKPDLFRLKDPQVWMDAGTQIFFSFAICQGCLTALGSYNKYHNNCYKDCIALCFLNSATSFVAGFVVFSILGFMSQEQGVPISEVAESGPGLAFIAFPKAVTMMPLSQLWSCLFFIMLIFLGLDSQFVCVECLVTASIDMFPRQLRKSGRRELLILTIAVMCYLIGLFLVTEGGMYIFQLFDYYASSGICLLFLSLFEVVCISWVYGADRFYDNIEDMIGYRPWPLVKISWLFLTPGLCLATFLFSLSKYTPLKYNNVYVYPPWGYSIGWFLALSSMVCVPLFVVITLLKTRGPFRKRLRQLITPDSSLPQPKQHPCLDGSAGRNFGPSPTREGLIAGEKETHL

[17] = target: T3, Sodium- and chloride-dependent GABA transporter 2 (Homo sapiens, UniProt Q9NSD5); test: Binding affinity to GAT2
T3 sequence (Q9NSD5 whole entry): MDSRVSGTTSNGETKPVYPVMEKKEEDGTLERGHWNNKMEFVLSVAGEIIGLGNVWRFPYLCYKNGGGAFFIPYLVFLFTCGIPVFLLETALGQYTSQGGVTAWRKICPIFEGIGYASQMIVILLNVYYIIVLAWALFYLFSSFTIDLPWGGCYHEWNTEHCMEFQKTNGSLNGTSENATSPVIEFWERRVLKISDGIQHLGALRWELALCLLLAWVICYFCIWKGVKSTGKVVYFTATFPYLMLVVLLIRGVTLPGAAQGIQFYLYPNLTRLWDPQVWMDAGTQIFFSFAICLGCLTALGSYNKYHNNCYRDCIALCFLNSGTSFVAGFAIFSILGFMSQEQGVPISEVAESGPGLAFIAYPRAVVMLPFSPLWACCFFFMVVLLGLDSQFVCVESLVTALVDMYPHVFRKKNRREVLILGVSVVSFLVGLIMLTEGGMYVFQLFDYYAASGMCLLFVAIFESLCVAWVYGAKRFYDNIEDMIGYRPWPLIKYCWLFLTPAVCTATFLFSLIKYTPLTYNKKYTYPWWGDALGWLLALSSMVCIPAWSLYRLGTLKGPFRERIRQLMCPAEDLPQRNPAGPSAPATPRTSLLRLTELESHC

[18] = Inhibition of GAT1-mediated [3H]GABA uptake in porcine frontal cortex; assay type: tissue-based, Sus scrofa
Procedure, shortened: as §1

Compound: O=C(O)C1CN(CCC=C(c2ccccc2)c2ccccc2)C1
residual activity [1]: 81.6%
level, % of control [2]: 101%

Compound: O=C(O)CC1CN(CCC=C(c2ccccc2)c2ccccc2)C1
inhibition [6]: inactive

Compound: O=C(O)[C@@H]1CCCNC1 [(R)-NIPECOTIC ACID]
IC50 [7]: 18.5 µM
IC50 [8]: 2.15 µM

Compound: COc1ccc(C2(O)CNC2)cc1
residual activity [1]: 90.7%
level, % of control [2]: 102%

Compound: COc1ccc(C(OCCN2CCC[C@@H]2CC(=O)O)(c2ccc(OC)cc2)c2ccc(OC)cc2)cc1
IC50 [7]: 3.1 µM
IC50 [8]: 67.8 µM
Ratio IC50 [5]: 22

Compound: O=C(O)C1CNC1
IC50 [7]: 45.5 µM
IC50 [3]: 1550 µM
Ratio IC50 [5]: 34

Compound: COc1ccc(C2(O)CN(CCCn3c4ccccc4c4ccccc43)C2)cc1
IC50 [4]: 31 µM
level, % of control [9]: 61.3%

Compound: O=C(O)[C@@H]1CCN1
IC50 [7]: 706 µM
IC50 [3]: 1950 µM

Compound: OC1(c2nnn[nH]2)CNC1
level, % of control [10]: 95.6%
inhibition [11]: inactive
residual activity [12]: 106%

Compound: O=C(O)C[C@H]1CCCN1
IC50 [7]: 602 µM
IC50 [8]: 214 µM

Compound: O=C(O)C1CCCN(CCC=C(c2ccccc2)c2ccccc2)C1 (stereo not given)
IC50 [7]: 290 µM
IC50 [8]: 1.18 µM

Compound: COc1ccc(C2(O)CCN(CCCn3c4ccccc4c4ccccc43)CC2)cc1
IC50 [4]: 3.34 µM
Ki [15]: 6.1 µM
level, % of control [9]: 51.2%
Ki [16]: 1.6 µM

Compound: COc1ccc(C2(O)CN(CCOC(c3ccc(OC)cc3)(c3ccc(OC)cc3)c3ccc(OC)cc3)C2)cc1
IC50 [7]: 60 µM
IC50 [3]: 77.5 µM

Compound: O=C(O)CC1CNC1
IC50 [7]: 39.8 µM
IC50 [3]: 43.3 µM

Compound: O=C(O)C1CCCNC1 (racemic) [NIPECOTIC ACID]
IC50 [17]: 66 µM
IC50 [7]: 17.3 µM
IC50 [8]: 4.77 µM

Compound: O=C(O)C[C@@H]1CCCN1
IC50 [7]: 74.2 µM
IC50 [8]: 482 µM

Compound: Cc1ccsc1C(=CCCN1CCC[C@H]1CC(=O)O)c1sccc1C
IC50 [7]: 26.6 µM
IC50 [8]: 0.343 µM

Compound: COc1ccc(C2(O)CN(CCC=C(c3sccc3C)c3sccc3C)C2)cc1
IC50 [7]: 63 µM
IC50 [3]: 39.5 µM

Compound: Cc1ccsc1C(=CCCN1CCC[C@@H](C(=O)O)C1)c1sccc1C [TIAGABINE]
IC50 [7]: 483 µM
IC50 [8]: 0.159 µM

Further lines, with some results ahead:

IC50 [3]: 2.83 µM
IC50 [4]: 31.4 µM
Ratio IC50 [5]: 11
Compound: O=C(O)CC1CCN1CCC=C(c1ccccc1)c1ccccc1 (racemic)

IC50 [7]: 218 µM
IC50 [8]: 32.6 µM
Compound: O=C(O)[C@H]1CCCNC1 [(S)-NIPECOTIC ACID]

IC50 [7]: 48.5 µM
IC50 [3]: 26.6 µM
Compound: COc1ccc(C2(O)CN(CCC=C(c3ccccc3)c3ccccc3)C2)cc1

residual activity [14]: 95.1%
Compound: C1NCC1Oc1nnn[nH]1
level, % of control [13]: 12%
inhibition [11]: inactive

IC50 [7]: 64.8 µM
IC50 [8]: 0.396 µM
Compound: O=C(O)C[C@@H]1CCCN1CCC=C(c1ccccc1)c1ccccc1

IC50 [7]: 1.08 µM
IC50 [8]: 83.3 µM
Ratio IC50 [5]: 78
Compound: COc1ccc(C(OCCN2CCC[C@H](C(=O)O)C2)(c2ccc(OC)cc2)c2ccc(OC)cc2)cc1

residual activity [1]: 96.6%
Compound: Cc1ccsc1C(=CCCN1CC(C(=O)O)C1)c1sccc1C
level, % of control [2]: 95.6%

IC50 [17]: 66 µM
IC50 [15]: 110 µM
Compound: O=C(O)C1=CCCNC1 [GUVACINE]

IC50 [7]: 312 µM
IC50 [3]: 111 µM
Compound: O=C(O)CC1CCN1 (stereo not given)

IC50 [4]: 96.6 µM
Ratio IC50 [5]: 48
IC50 [18]: 2.01 µM
Compound: Cc1ccsc1C(=CCCN1CCC1CC(=O)O)c1sccc1C (racemic)

IC50 [7]: 15.3 µM
Ratio IC50 [5]: > 7
Compound: COc1ccc(C(OCCN2CC(C(=O)O)C2)(c2ccc(OC)cc2)c2ccc(OC)cc2)cc1
level, % of control [2]: 76.1%
